From ChEMBL document CHEMBL1122463, “2,3-dihydro-3-(1-pyrryl)spiro[benzofuran-2,4'-piperidine]s and 2,3-dihydro-3-(1-pyrryl)spiro[benzofuran-2,3'-pyrrolidine]s: novel antihypertensive agents” (1983)
Values joined by “and” are separate entries in the source; they are usually repeats but may differ in a detail not shown here. Identical values can stand only once.

Assays:
Rattus norvegicus [1] = assay: (§1) Oral hypotensive activity in spontaneously hypertensive rats by using tail-cuff method measured as change in systolic BP at the dose of 50 mg/kg po.; format: functional, Blood
Procedure, shortened: (§2)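 Okamoto-Aoki strain spontaneously hypertensive rats. Compounds were suspended in distilled water with Tween 80 and given orally every day at 50, 30, 10 or 3 mg/kg. Systolic BP was measured by tail-cuff plethysmography on day 1 (predose and 2 h), day 3 (predose and 2 h) and day 5 (predose, 2 and 4 h). The screen used 4 rats; dose-response used 4–8 rats per dose.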

Canis familiaris [2] = assay: Mean Heart rate before administration at a dose of 10 mg/kg iv.; format: functional, Canis lupus familiaris
Rattus norvegicus [3] = assay: as §1; format: functional, Blood; remark: listed apart in the source
Procedure, shortened: (§3)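 Okamoto-Aoki spontaneously hypertensive rats. Compound suspended in distilled water with Tween 80, given po daily, screening dose 50 mg/kg, dose-response at 50, 30, 10 or 3 mg/kg unless stated. Systolic BP by tail-cuff plethysmography on day 1 predose and 2 h, day 3 predose and 2 h, and day 5 predose, 2 and 4 h. Reported as peak decrease on day 3 (or day 5) at 2 h ± SEM. n = 4 in screen, 4–8 per dose.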

Canis familiaris [4] = assay: Hemodynamic effect in sinoaortic- deafferented hypertensive dog measured as heart rate after 30 min of 5 mg/kg dose; format: functional, Canis lupus familiaris
Rattus norvegicus [5] = assay: hypotensive activity in renal hypertensive rats by using tail-cuff method measured as post drug BP (day/h) after administration of 10 mg/kg dose po;(day/h=2/2); format: functional, Blood
Procedure, shortened: (§4)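 Renal hypertension (modified Grollman) was made in male Sprague-Dawley rats under pentobarbital sodium 50 mg/kg ip. The right kidney was removed, and silk sutures around both poles of the left kidney constricted the parenchyma. After 3 weeks of stabilization, rats with systolic BP >150 mmHg were used. Compounds were given orally. Systolic BP was measured by tail-cuff predose and at the stated day/h after dosing.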

Canis familiaris [6] = assay: Hemodynamic effect in sinoaortic- deafferented hypertensive dog measured as heart rate after 5 min of 5 mg/kg dose; format: functional, Canis lupus familiaris
Canis familiaris [7] = assay: Effect of compound at a dose of 10 mg/kg iv, on standard cardiovascular in anesthetized normotensive dogs before administration of tyramine.; format: functional, Canis lupus familiaris, Heart
Procedure, shortened: (§5)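 Trachea intubated, artificially respired, bilateral vagotomy. Femoral artery cannulated for BP, femoral vein for drugs. BP and heart rate recorded continuously. Each iv challenge given twice predrug for matched responses and once after test drug. Doses: epinephrine and norepinephrine 0.5 to 1.0 μg/kg; isoproterenol and carbachol 0.25 μg/kg.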

Rattus norvegicus [8] = assay: Hypotensive activity in renal hypertensive rats by using tail-cuff method measured as post drug BP (day/h) after administration of 10 mg/kg dose po;(day/h=1/2); format: functional, Blood
Procedure, shortened: (§6)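 Renal hypertension made in male Sprague-Dawley rats (Grollman modification). Under pentobarbital (50 mg/kg ip), the right kidney was removed and silk sutures tied around both poles of the left kidney to constrict it. After 3 weeks, rats with systolic BP >150 mmHg were used. Compound given po daily to 4 rats. Systolic BP by tail-cuff plethysmography at the listed day/hour after dosing.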

Canis familiaris [9] = assay: Hemodynamic effect in sinoaortic- deafferented hypertensive dog measured as left ventricular pressure after 30 min of 5 mg/kg; format: functional, Canis lupus familiaris, Heart left ventricle
Canis familiaris [10] = assay: Effect of compound at a dose of 10 mg/kg iv, on standard cardiovascular in anesthetized normotensive dogs before administration of isoproterenol.; format: functional, Canis lupus familiaris, Heart; procedure, shortened: as §5
Rattus norvegicus [11] = assay: (§7) Oral hypotensive activity in spontaneously hypertensive rats by using tail-cuff method measured as change in systolic BP at the dose of 10 mg/kg po.; format: functional, Blood; procedure, shortened: as §3
Canis familiaris [12] = assay: Hemodynamic effect in sinoaortic- deafferented hypertensive dog measured as left ventricular pressure after 60 min of 5 mg/kg; format: functional, Canis lupus familiaris, Heart left ventricle
Canis familiaris [13] = assay: Hemodynamic effect in sinoaortic- deafferented hypertensive dog measured as mean arterial BP after 0 min of 5 mg/kg dose; format: functional, Canis lupus familiaris
Canis familiaris [14] = assay: Mean arterial BP before administration at a dose of 10 mg/kg iv.; format: functional, Canis lupus familiaris
Rattus norvegicus [15] = assay: hypotensive activity in renal hypertensive rats by using tail-cuff method measured as post drug BP (day/h) after administration of 10 mg/kg dose po;(day/h=3/0); format: functional, Blood; procedure, shortened: as §4
Canis familiaris [16] = assay: Hemodynamic effect in sinoaortic- deafferented hypertensive dog measured as mean arterial BP after 30 min of 5 mg/kg dose; format: functional, Canis lupus familiaris
Canis familiaris [17] = assay: Hemodynamic effect in sinoaortic- deafferented hypertensive dog measured as left ventricular pressure after 0 min of 5 mg/kg; format: functional, Canis lupus familiaris, Heart left ventricle
Rattus norvegicus [18] = assay: (§8) Oral hypotensive activity in spontaneously hypertensive rats by using tail-cuff method measured as change in systolic BP at the dose of 25 mg/kg po.; format: functional, Blood
Procedure, shortened: (§9)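 SHR of the Okamoto-Aoki strain, dosed orally every day with compound suspended in distilled water with Tween 80. Systolic pressure was taken by tail-cuff plethysmography on day 1 (predose, 2 h), day 3 (predose, 2 h) and day 5 (predose, 2 and 4 h). Initial BP is the pretreatment systolic pressure, with 4–8 rats per dose in the dose-response screen.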

Rattus norvegicus [19] = assay: as §7; format: functional, Blood; procedure, shortened: as §9; remark: listed apart in the source
Rattus norvegicus [20] = assay: as §8; format: functional, Blood; procedure, shortened: as §3; remark: listed apart in the source
Canis familiaris [21] = assay: Hemodynamic effect in sinoaortic- deafferented hypertensive dog measured as mean arterial BP after 5 min of 5 mg/kg dose; format: functional, Canis lupus familiaris
Canis familiaris [22] = assay: Mean Heart rate after. administration at a dose of 10 mg/kg iv.; format: functional, Canis lupus familiaris
Canis familiaris [23] = assay: Effect of compound at a dose of 10 mg/kg iv, on standard cardiovascular in anesthetized normotensive dogs after administration of norepinephrine.; format: functional, Canis lupus familiaris, Heart; procedure, shortened: as §5
Canis familiaris [24] = assay: Effect of compound at a dose of 10 mg/kg iv, on standard cardiovascular in anesthetized normotensive dogs after administration of carbachol; format: functional, Canis lupus familiaris, Heart; procedure, shortened: as §5
Rattus norvegicus [25] = assay: Hypotensive activity in renal hypertensive rats by using tail-cuff method measured as initial BP at the dose of 10 mg/kg po.; format: functional, Blood; procedure, shortened: as §6
Canis familiaris [26] = assay: Effect of compound at a dose of 10 mg/kg iv, on standard cardiovascular in anesthetized normotensive dogs after administration of epinephrine.; format: functional, Canis lupus familiaris, Heart; procedure, shortened: as §5
Canis familiaris [27] = assay: Hemodynamic effect in sinoaortic- deafferented hypertensive dog measured as heart rate after 60 min of 5 mg/kg dose; format: functional, Canis lupus familiaris
Canis familiaris [28] = assay: Effect of compound at a dose of 10 mg/kg iv, on standard cardiovascular in anesthetized normotensive dogs after administration of tyramine.; format: functional, Canis lupus familiaris, Heart; procedure, shortened: as §5
Canis familiaris [29] = assay: Effect of compound at a dose of 10 mg/kg iv, on standard cardiovascular in anesthetized normotensive dogs before administration of epinephrine.; format: functional, Canis lupus familiaris, Heart; procedure, shortened: as §5
Rattus norvegicus [30] = assay: hypotensive activity in renal hypertensive rats by using tail-cuff method measured as post drug BP (day/h) after administration of 10 mg/kg dose po;(day/h=3/2); format: functional, Blood; procedure, shortened: as §4
Canis familiaris [31] = assay: Hemodynamic effect in sinoaortic- deafferented hypertensive dog measured as left ventricular pressure after 5 min of 5 mg/kg; format: functional, Canis lupus familiaris, Heart left ventricle
Rattus norvegicus [32] = assay: (§10) Oral hypotensive activity in spontaneously hypertensive rats by using tail-cuff method measured as change in systolic BP at the dose of 5 mg/kg po.; format: functional, Blood; procedure, shortened: as §2
Rattus norvegicus [33] = assay: as §10; format: functional, Blood; procedure, shortened: as §3; remark: listed apart in the source
Canis familiaris [34] = assay: Mean arterial BP after administration at a dose of 10 mg/kg iv.; format: functional, Canis lupus familiaris
Canis familiaris [35] = assay: Effect of compound at a dose of 10 mg/kg iv, on standard cardiovascular in anesthetized normotensive dogs after administration of isoproterenol.; format: functional, Canis lupus familiaris, Heart; procedure, shortened: as §5
Canis familiaris [36] = assay: Hemodynamic effect in sinoaortic- deafferented hypertensive dog measured as heart rate after 0 min of 5 mg/kg dose; format: functional, Canis lupus familiaris
Canis familiaris [37] = assay: Effect of compound at a dose of 10 mg/kg iv, on standard cardiovascular in anesthetized normotensive dogs before administration of carbachol; format: functional, Canis lupus familiaris, Heart; procedure, shortened: as §5
Canis familiaris [38] = assay: Hemodynamic effect in sinoaortic- deafferented hypertensive dog measured as mean arterial BP after 60 min of 5 mg/kg dose; format: functional, Canis lupus familiaris
Canis familiaris [39] = assay: Effect of compound at a dose of 10 mg/kg iv, on standard cardiovascular in anesthetized normotensive dogs before administration of norepinephrine.; format: functional, Canis lupus familiaris, Heart; procedure, shortened: as §5

CN1CCC2(CC1)Oc1ccccc1C2n1cccc1 (centres undefined)
BP (Rattus norvegicus [1]): 202 mmHg | Rate (Canis familiaris [2]): 147 beats min-1 | Delta blood pressure (Rattus norvegicus [3]): 39 mmHg | Rate (Canis familiaris [4]): 174 beats min-1 | BP (Rattus norvegicus [5]): 184 mmHg and 170 mmHg | Rate (Canis familiaris [6]): 154 beats min-1 | BP (Canis familiaris [7]): 52.5 mmHg | BP (Rattus norvegicus [8]): 196 mmHg | dP/dt (Canis familiaris [9]): 26.2 1/Pmax s | BP (Canis familiaris [10]): -38 mmHg | Delta blood pressure (Rattus norvegicus [11]): 50 mmHg | dP/dt (Canis familiaris [12]): 23.4 1/Pmax s | BP (Canis familiaris [13]): 175 mmHg | BP (Canis familiaris [14]): 117 mmHg | BP (Rattus norvegicus [15]): 183 mmHg | BP (Canis familiaris [16]): 129 mmHg | dP/dt (Canis familiaris [17]): 24.2 1/Pmax s | BP (Rattus norvegicus [18]): 196 mmHg | BP (Rattus norvegicus [19]): 190 mmHg | Delta blood pressure (Rattus norvegicus [20]): 58 mmHg | BP (Canis familiaris [21]): 123 mmHg | Rate (Canis familiaris [22]): 113 beats min-1 | BP (Canis familiaris [23]): 58 mmHg | BP (Canis familiaris [24]): -29.7 mmHg | BP (Rattus norvegicus [25]): 206 mmHg | BP (Canis familiaris [26]): 67 mmHg | Rate (Canis familiaris [27]): 160 beats min-1 | BP (Canis familiaris [28]): 48 mmHg | BP (Canis familiaris [29]): 53.7 mmHg | BP (Rattus norvegicus [30]): 97 mmHg | dP/dt (Canis familiaris [31]): 26 1/Pmax s | BP (Rattus norvegicus [32]): 184 mmHg | Delta blood pressure (Rattus norvegicus [33]): 30 mmHg | BP (Canis familiaris [34]): 82.3 mmHg | BP (Canis familiaris [35]): -30 mmHg | Rate (Canis familiaris [36]): 194 beats min-1 | BP (Canis familiaris [37]): -49.2 mmHg | BP (Canis familiaris [38]): 129 mmHg | BP (Canis familiaris [39]): 57 mmHg
